Data: ChEMBL document CHEMBL3785007 (Drug Metabol Drug Interact, 2011)

Tests used:
[1] = Cmax in healthy Chinese subject (8 subjects) with heterozygous mutant of NAT2 genotype at 300 mg, po administered after overnight fast by HPLC method; format: ADME, organism-based; set-up: dose 300 mg, route oral; conditions: human, in vivo
[2] = system: Homo sapiens; assay: AUC in healthy Chinese subject (8 subjects) with heterozygous mutant of NAT2 genotype at 300 mg, po administered after overnight fast by HPLC method; format: ADME, organism-based; conditions: in vivo
Method in brief: (§1)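 Plasma separated within 1 h and stored at −70°C. Deproteinised with 10% perchloric acid, then reversed-phase C18 HPLC with UV detection at 266 nm. AUC by trapezoidal method extrapolated to infinity; mean±SD.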

[3] = Clearance in healthy Chinese subject (8 subjects) with homozygous wild type NAT2 genotype at 300 mg, po administered after overnight fast by HPLC method; format: ADME, organism-based; conditions: human, in vivo
[4] = system: Homo sapiens; assay: Cmax in healthy Chinese subject (8 subjects) with homozygous mutant of NAT2 genotype assessed as N-acetylisoniazid at 300 mg, po administered after overnight fast by HPLC method; format: ADME, organism-based; set-up: dose 300 mg, route oral; conditions: in vivo
[5] = system: Homo sapiens; assay: Clearance in healthy Chinese subject (8 subjects) with homozygous mutant of NAT2 genotype assessed as N-acetylisoniazid at 300 mg, po administered after overnight fast by HPLC method; format: ADME, organism-based; conditions: in vivo
[6] = system: Homo sapiens; assay: AUC in healthy Chinese subject (8 subjects) with homozygous mutant of NAT2 genotype at 300 mg, po administered after overnight fast by HPLC method; format: ADME, organism-based; conditions: in vivo; method in brief: as §1
[7] = system: Homo sapiens; assay: AUC in healthy Chinese subject (8 subjects) with homozygous mutant of NAT2 genotype assessed as N-acetylisoniazid at 300 mg, po administered after overnight fast by HPLC method; format: ADME, organism-based; conditions: in vivo; method in brief: as §1
[8] = system: Homo sapiens; assay: AUC in healthy Chinese subject (8 subjects) with heterozygous mutant of NAT2 genotype assessed as N-acetylisoniazid at 300 mg, po administered after overnight fast by HPLC method; format: ADME, organism-based; conditions: in vivo; method in brief: as §1
[9] = system: Homo sapiens; assay: AUC in healthy Chinese subject (8 subjects) with homozygous wild type NAT2 genotype at 300 mg, po administered after overnight fast by HPLC method; format: ADME, organism-based; conditions: in vivo; method in brief: as §1
[10] = system: Homo sapiens; assay: Clearance in healthy Chinese subject (8 subjects) with homozygous wild type NAT2 genotype assessed as N-acetylisoniazid at 300 mg, po administered after overnight fast by HPLC method; format: ADME, organism-based; conditions: in vivo
[11] = Clearance in healthy Chinese subject (8 subjects) with heterozygous mutant of NAT2 genotype at 300 mg, po administered after overnight fast by HPLC method; format: ADME, organism-based; conditions: human, in vivo
[12] = system: Homo sapiens; assay: Cmax in healthy Chinese subject (8 subjects) with homozygous wild type NAT2 genotype assessed as N-acetylisoniazid at 300 mg, po administered after overnight fast by HPLC method; format: ADME, organism-based; set-up: dose 300 mg, route oral; conditions: in vivo
[13] = system: Homo sapiens; assay: Cmax in healthy Chinese subject (8 subjects) with heterozygous mutant of NAT2 genotype assessed as N-acetylisoniazid at 300 mg, po administered after overnight fast by HPLC method; format: ADME, organism-based; set-up: dose 300 mg, route oral; conditions: in vivo
[14] = Clearance in healthy Chinese subject (8 subjects) with homozygous mutant of NAT2 genotype at 300 mg, po administered after overnight fast by HPLC method; format: ADME, organism-based; conditions: human, in vivo
[15] = system: Mycobacterium tuberculosis; assay: Antitubercular activity against Mycobacterium tuberculosis in tuberculosis patient assessed as compound level in serum required to cause 90% maximum early bactericidal activity at 0.2 to 12 mg/kg after 2 hrs; format: functional
[16] = system: Mycobacterium tuberculosis; assay: Antitubercular activity against Mycobacterium tuberculosis in tuberculosis patient assessed as compound AUC (0 to infinity) required to cause 90% maximum early bactericidal activity at 0.2 to 12 mg/kg; format: functional, organism-based
[17] = system: Homo sapiens; assay: Clearance in healthy Chinese subject (8 subjects) with heterozygous mutant of NAT2 genotype assessed as N-acetylisoniazid at 300 mg, po administered after overnight fast by HPLC method; format: ADME, organism-based; conditions: in vivo
[18] = Cmax in healthy Chinese subject (8 subjects) with homozygous mutant of NAT2 genotype at 300 mg, po administered after overnight fast by HPLC method; format: ADME, organism-based; set-up: dose 300 mg, route oral; conditions: human, in vivo
[19] = system: Homo sapiens; assay: AUC in healthy Chinese subject (8 subjects) with homozygous wild type NAT2 genotype assessed as N-acetylisoniazid at 300 mg, po administered after overnight fast by HPLC method; format: ADME, organism-based; conditions: in vivo; method in brief: as §1
[20] = Cmax in healthy Chinese subject (8 subjects) with homozygous wild type NAT2 genotype at 300 mg, po administered after overnight fast by HPLC method; format: ADME, organism-based; set-up: dose 300 mg, route oral; conditions: human, in vivo

NNC(=O)c1ccncc1 [ISONIAZID]
Cmax [1]: 5720 ng/mL | AUC [2]: 16300 ng·h/mL | CL/F [3]: 501 mL/min | Cmax [4]: 1380 ng/mL | CL [5]: 16.07 L/h | AUC [6]: 42200 ng·h/mL | AUC [7]: 19800 ng·h/mL | AUC [8]: 38000 ng·h/mL | AUC [9]: 10400 ng·h/mL | CL [10]: 7.4 L/h | CL/F [11]: 320 mL/min | Cmax [12]: 5590 ng/mL | Cmax [13]: 3990 ng/mL | CL/F [14]: 130 mL/min | Activity [15]: 2.19 µg/mL | AUC [16]: 10500 ng·h/mL | CL [17]: 8.03 L/h | Cmax [18]: 8280 ng/mL | AUC [19]: 42200 ng·h/mL | Cmax [20]: 4930 ng/mL
